The values below come from ChEMBL document CHEMBL1141187, “New potential anticancer agents based on the anthranilic acid scaffold: synthesis and evaluation of biological activity” (2005).

Common to all, as to type: functional
One assay relates to SN12C. Description: Antiproliferative activity against human renal SN12C cell line. The method, boiled down:
(§1)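 Part of the NCI ~60 human tumor cell line panel screen. Each compound was tested at five concentrations in 10-fold dilutions from 10^-4 to 10^-8 M. GI50 is read from dose-response curves as the molar concentration giving 50% inhibition of net cell growth, and is also reported as pGI50 (-log molar).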

In the next assay the test system is UACC-62. Nature of the assay: Antiproliferative activity against human melanoma UACC62 cell line. The method, boiled down: as §1
In the next assay the test system is SF-268. Description: Antiproliferative activity against human CNS SF268 cell line. Summed up: as §1
The subject of another assay is SW-620. Nature of the assay: Antiproliferative activity against human colon SW620 cell line. Summed up:
as §1

For the next assay, the system named is NCI-H23. Nature of the assay: Antiproliferative activity against human lung NCI-H23 cell line. The method, boiled down: as §1
A further assay deals with K562. Description: Antiproliferative activity against human leukemia K562 cell line. The method, boiled down: as §1
A further assay deals with MCF7. Nature of the assay: Antiproliferative activity against human breast cancer MCF7 cell line. The method, boiled down: as §1

`O=C(Oc1ccccc1Cl)c1ccccc1Nc1cccc(C(F)(F)F)c1`: the GI50 in the assay with SN12C was 23.4 µM; in the assay with UACC-62, 17 µM; in the assay on SF-268, 20.4 µM; in the assay on SW-620 it was 8.13 µM; in the assay on NCI-H23, 20 µM; in the assay on K562, 2.69 µM. The compound further showed a GI50 in the assay on MCF7 of 33.9 µM.
On to `O=C(Oc1ccc(Cl)cc1)c1ccccc1Nc1ccnc(C(F)(F)F)c1`, for which the concentration for 50% growth inhibition (GI50) in the assay on SN12C is 2.95 µM; in the assay on UACC-62, 2.63 µM; with SF-268, 4.37 µM; in the assay on SW-620, 6.61 µM; in the assay with NCI-H23, 2.82 µM; in the assay on K562 it was 3.63 µM. This compound also showed a GI50 in the assay on MCF7 of 3.72 µM.
As to `O=C(Oc1ccc(Cl)cc1Cl)c1ccccc1Nc1ccnc(C(F)(F)F)c1`, the GI50 was 3.02 µM with SN12C; 2.29 µM with UACC-62; 3.09 µM in the assay with SF-268; 4.57 µM in the assay with SW-620; 3.55 µM with NCI-H23; 3.02 µM in the assay with K562. This compound also showed a GI50 in the assay with MCF7 of 3.63 µM.
For the compound `O=C(Oc1cccnc1)c1ccccc1Nc1ccnc(C(F)(F)F)c1`, the GI50 with SN12C is 0.0708 µM; with UACC-62 it was 0.288 µM; in the assay on SF-268, 0.331 µM; in the assay on SW-620, 0.0407 µM; in the assay with NCI-H23 it was 0.0363 µM; in the assay on K562, 0.0427 µM. Also, in the assay on MCF7, halving of growth (GI50) required 0.0457 µM.
Regarding `O=C(Oc1cccnc1)c1cccnc1Nc1ccnc(C(F)(F)F)c1`, the GI50 with SN12C is 6.46 µM; in the assay on UACC-62, 5.75 µM; in the assay with SF-268, 5.62 µM; with SW-620 it was 5.5 µM; with NCI-H23, 6.31 µM; with K562, 5.13 µM. In the assay with MCF7, this compound showed a GI50 of 2.69 µM.
On to `O=C(Oc1ccccc1Cl)c1cccnc1Nc1ccnc(C(F)(F)F)c1`, for which the GI50 in the assay with SN12C was 4.07 µM; in the assay with UACC-62, 6.17 µM; with SF-268, 10 µM; in the assay with SW-620, 3.72 µM; in the assay on NCI-H23, 8.71 µM; with K562, 4.57 µM. This compound also gave a GI50 in the assay with MCF7 of 3.63 µM.
For `O=C(Oc1c(Cl)cc(Cl)cc1Cl)c1ccccc1Nc1ccnc(C(F)(F)F)c1`, the 50% growth inhibitory concentration (GI50) in the assay with SN12C was 3.09 µM; with UACC-62 it was 1.74 µM; with SF-268, 3.89 µM; with SW-620, 4.57 µM; in the assay with NCI-H23, 2.57 µM; in the assay with K562 it was 2.4 µM. In the assay with MCF7, halving of growth (GI50) required 4.68 µM.
For the compound `O=C(Oc1ccccc1Cl)c1ccccc1Nc1ccnc(C(F)(F)F)c1`, the GI50 in the assay on SN12C was 0.331 µM; in the assay on UACC-62, 0.309 µM; with SF-268, 2.24 µM; in the assay on SW-620, 0.363 µM; with NCI-H23, 0.257 µM; in the assay on K562 it was 0.0513 µM. In addition, halving of growth in the assay with MCF7 (GI50) required 0.282 µM.
As for `O=C(Oc1cccc(Cl)c1)c1ccccc1Nc1ccnc(C(F)(F)F)c1`, the GI50 is 2.95 µM in the assay on SN12C; 2.04 µM in the assay with UACC-62; 3.02 µM in the assay with SF-268; 4.37 µM in the assay with SW-620; 2.4 µM in the assay on NCI-H23; 3.24 µM with K562. In the assay with MCF7, the GI50 is 4.79 µM.
For the compound `COc1cccc(OC(=O)c2ccccc2Nc2ccnc(C(F)(F)F)c2)c1`, the GI50 is 5.37 µM in the assay with SN12C; 3.09 µM in the assay on UACC-62; 4.68 µM in the assay on SF-268; 4.07 µM in the assay on SW-620; 2.04 µM in the assay with NCI-H23; 0.741 µM in the assay with K562. In the assay with MCF7, this compound showed a concentration for 50% growth inhibition (GI50) of 7.24 µM.
